Results as given in ChEMBL document CHEMBL1126098, “Synthesis and SAR of 6-substituted purine derivatives as novel selective positive inotropes” (J Med Chem, 1992).
Calls of active or inactive are those of the source. The rule behind the calls is not given here.

Tests used:
Canis familiaris [1] = test: Heart rate in dog after administering ca. 1.875 mg/Kg drug intravenously; assay type: functional, Canis lupus familiaris
Procedure, shortened: (§1)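 Adult mongrel dogs anesthetized with sodium pentobarbital (45 mg/kg ip) and artificially respired. MAP measured via cannulated femoral artery; HR from cardiotachometer; LV +dP/dtmax via Millar catheter; CF by Walton Brodie strain gauge on right ventricle (baseline tension 100 g). Compound in 10% DMF/saline or HCl salt, infused iv into femoral vein over 5 min per step. Each step given at peak of the prior one; three to four increasing doses. Response expressed as % change from predrug control; n = 1–5 dogs.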

Canis familiaris [2] = test: Cardiac force in dog after administering ca. 1.875 mg/Kg drug intravenously.; assay type: functional, Canis lupus familiaris; set-up: unit not given beside the values; procedure, shortened: as §1
Canis familiaris [3] = test: Mean arterial blood pressure in dog after administering ca. 1.875 mg/Kg drug intravenously.; assay type: functional, Canis lupus familiaris; set-up: unit not given beside the values; procedure, shortened: as §1
Canis familiaris [4] = species: Canis familiaris; test: dP/dt max was determined in dog; assay type: functional, Canis lupus familiaris; set-up: unit not given beside the values; procedure, shortened: as §1
Canis familiaris [5] = test: Effective dose required to produce 50% increase of cardiac force in dog after administering ca. 1.875 mg/Kg drug intravenously; assay type: functional; conditions: Canis lupus familiaris, iv; procedure, shortened: as §1
[6] = Relative change in CF was determined by calculating the effective concentration that produced a 50% of maximum increase in tension.; assay type: functional, Mustela putorius furo
Procedure, shortened: (§2)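 Ferret papillary muscle in Tyrode's solution with timolol (1×10^-7 M); compound given at cumulative serially increasing concentrations, each read at 15 min. EC50 is the concentration giving 50% of that compound's own maximal tension increase. Estimated graphically from mean data, n ≥ 3.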

Mustela putorius furo = species: Mustela putorius furo; test: In vitro changes in contractile force (CF) quantitated by determining the maximal increase in isometric tension by using ferret papillary muscle.; assay type: functional, tissue-based; conditions: Muscle tissue
Procedure, shortened: (§3)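 Isolated ferret papillary muscle in Tyrode's solution with timolol (1×10^-7 M), equilibrated 2 h. Compound diluted from 1×10^-2 M DMSO stock and added at serially increasing concentrations, up to 10 μM. Isometric tension read 15 min after each addition. Result is maximal increase as % of control tension, from mean of n ≥ 3.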

[7] = Relative change in CF was determined by calculating the effective concentration that produced a 50% of maximum increase in tension; assay type: functional, Mustela putorius furo; procedure, shortened: as §2
[8] = In vitro changes in contractile force (CF) quantitated by determining the maximal increase in isometric tension by using ferret papillary muscle; assay type: functional, Mustela putorius furo, Muscle tissue; procedure, shortened: as §3

Compound | Heart rate (Canis familiaris [1]) | Cardiac force (Canis familiaris [2]) | MAP (Canis familiaris [3]) | dP/dt max (Canis familiaris [4]) | ED50 (Canis familiaris [5]) [mg/kg] | EC50 [6] | Max (Mustela putorius furo) | EC50 [7] [nM] | Max [8] [%]
OC(COc1[nH]cnc2ncnc1-2)CN1CCN(C(c2ccc(F)cc2)c2ccc(F)cc2)CC1 (stereo not drawn) | 12 | 80 | 4 | 58 | 0.72 | Not Active | inactive | – | –
CC(C)(C)C(=O)OC(CSc1[nH]cnc2ncnc1-2)CN1CCN(C(c2ccc(F)cc2)c2ccc(F)cc2)CC1 (stereo not drawn) | 4 | 12 | -5 | 24 | – | – | – | 170 | 43
N#Cc1cc2c(OCC(O)CN3CCN(C(c4ccccc4)c4ccccc4)CC3)cccc2[nH]1 (stereo not drawn) | -12 | 98 | -21 | 88 | 0.43 | – | – | 500 | 131
OC(CSc1ncnc2c1ncn2-c1ccccc1)CN1CCN(C(c2ccc(F)cc2)c2ccc(F)cc2)CC1 (stereo not drawn) | 4 | 12 | -3 | 5 | – | Not Active | inactive | – | –
OC(CSc1[nH]cnc2ncnc1-2)CN1CCN(C(c2ccc(C(F)(F)F)cc2)c2ccc(C(F)(F)F)cc2)CC1 (stereo not drawn) | 0 | 71 | 5 | 47 | – | – | – | 1000 | 47
OC(CSc1[nH]cnc2ncnc1-2)CN1CCN(C(c2ccccc2)c2ccccc2)CC1 (stereo not drawn) | -1 | 86 | -12 | 60 | 0.63 | – | – | 1100 | 249
OC(CSc1[nH]cnc2ncnc1-2)CN1CCN(C(c2ccc(Cl)cc2Cl)c2ccc(Cl)cc2Cl)CC1 (stereo not drawn) | 6 | 69 | -10 | 47 | 0.9 | – | – | 1600 | 49
OC(COc1[nH]cnc2ncnc1-2)CN1CCN(C(c2ccccc2)c2ccccc2)CC1 (stereo not drawn) | 2 | 69 | 4 | 37 | 0.9 | Not Active | inactive | – | –
Fc1ccc(C(c2ccc(F)cc2)N2CCN(CCCSc3[nH]cnc4ncnc3-4)CC2)cc1 | 2 | 38 | -6 | 17 | 1.3 | Not Active | inactive | – | –
Cn1cnc2c(SCC(O)CN3CCN(C(c4ccc(F)cc4)c4ccc(F)cc4)CC3)ncnc21 (stereo not drawn) | -2 | 50 | -6 | 11 | 1.9 | – | – | 600 | 142
OC(CNc1[nH]cnc2ncnc1-2)CN1CCN(C(c2ccc(F)cc2)c2ccc(F)cc2)CC1 (stereo not drawn) | 2 | 154 | -2 | 83 | 0.28 | – | – | 500 | 86
OC(COc1ncnc2c1ncn2C1CCCCO1)CN1CCN(C(c2ccccc2)c2ccccc2)CC1 (stereo not drawn) | 0 | 24 | -2 | 13 | – | Not Active | inactive | – | –
Cc1nc(SCC(O)CN2CCN(C(c3ccc(F)cc3)c3ccc(F)cc3)CC2)c2[nH]cnc2n1 (stereo not drawn) | 1 | 23 | 1 | 17 | – | – | – | – | –
OC(CSc1[nH]cnc2ncnc1-2)CN1CCN(C(c2cccc(C(F)(F)F)c2)c2cccc(C(F)(F)F)c2)CC1 (stereo not drawn) | -6 | 68 | 8 | 46 | 1.1 | – | – | 3400 | 106
OC(CSc1ncnc2[nH]cnc12)CN1CCN(C(c2ccc(F)cc2)c2ccc(F)cc2)CC1 (stereo not drawn) [CARSATRIN] | 0 | 224 | -5 | 150 | 0.15 | – | – | 300 | 189
